Test results: article PMC10603355 (Journal for Immunotherapy of Cancer, 2023)

Key:
[1] = system: splenocytes of HHDII/DR1 mice (T-cell IFNγ response); test: IFNγ ELISpot on splenocytes of peptide-immunized HLA-A2 transgenic; type: in vivo, mouse; details: for IFNγ response after immunization with wt peptide: HHDII/DR1 mice, tested against wt or Hcit peptides (figure 2B); for Modification specificity of IFNγ response (Hcit versus wt peptide): HHDII/DR1 and HHDII mice immunized with long Hcit peptide (figure 2A); for Effect of CD4 or CD8 blocking antibody on IFNγ response, ex vivo: HHDII/DR1 mice immunized with long Hcit peptide, 20 µg/mL anti-CD4 or anti-CD8 (figure 1C)
In short: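 HHDII/DR1 or HHDII mice get 25 µg peptide s.c. (stock 1 mg/mL in 20% DMSO/PBS) with 5 µg each CpG ODN 1826 and monophosphoryl lipid A in PBS on days 1, 8 and 15. Spleens taken day 21. 5×10^5 splenocytes/well in quadruplicate are restimulated with peptide for 40 h at 37°C, 5% CO2. IFNγ spots are counted automatically and reported as mean spots/million splenocytes per mouse; n=3 per group.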

[2] = system: B16 HHDII melanoma cells; test: In vivo antitumor study, B16 HHDII tumor in HHDII mice; details: aggressive mouse B16 melanoma model, peptide vaccination
In short: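 HHDII mice receive 5×10^4 B16 HHDII cells s.c. on day 1, then peptide plus CpG/MPLA adjuvant on days 4, 8 and 11. In depletion arms, anti-CD4 (GK1.5) or anti-CD8 (2.43) is given i.p., 500 µg day 4 and 300 µg days 8 and 11. Tumours are checked twice weekly, with euthanasia near 15 mm diameter; n=5–10 per group.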

[3] = system: HLA-A2 on T2 cells; test: T2 binding assay; type: cell-based, human; details: different peptide concentrations; three independent experiments (figure 3C,D)
In short: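 T2 cells (2×10^6/mL) are incubated overnight at 37°C with peptide (dilutions prepared at 400, 40 and 4 µg/mL before mixing) and recombinant human β2-microglobulin (prepared at 800 ng/mL). Brefeldin A is added for 1 h before anti-HLA-A2 FITC staining and flow cytometry. Binding is taken as median fluorescence intensity; three independent experiments, two-way ANOVA.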

Substance	IFNγ response after immunization with wt peptide [1]	Modification specificity of IFNγ response (Hcit versus wt peptide) [1]	Effect of CD4 or CD8 blocking antibody on IFNγ response, ex vivo [1]	also measured
Aldo 204–219wt: wild type (native) long aldolase A peptide (YVTEKVLAAVYKALSD; UniProt P04075 204-219, looked up, fragment)	failed to stimulate detectable IFNγ immune responses	–	–	–
Cyk8 112–132wt: wild type (native) long cytokeratin 8 peptide (LEQQNKMLETKWSLLQQQKTA; UniProt P05787 112-132, looked up, fragment)	failed to stimulate detectable IFNγ immune responses	–	–	–
LEQQN-Hcit-MLET- Hcit-WSLLQQQ- Hcit-T [Cyk8 112-132Hcit]	–	strong modification specific responses	either anti-CD8 or anti-CD4 antibody significantly reduced the immune response	–
VLAAVY-Hcit-AL [Aldo 209-217Hcit]	–	–	–	survival [2]: at least 50%; IFNγ response to short peptide in mice immunized with the long Hcit peptide ([1]; HHDII/DR1 mice immunized with Aldo 204-219Hcit or Cyk8 112-132Hcit (figure 2C)): strong responses; HLA-A2 binding affinity of Hcit peptide compared with corresponding wt peptide [3]: higher binding affinity
YVTE-Hcit-VLAAVY-Hcit-ALSD [Aldo 204-219Hcit]	–	strong modification specific responses	not affected by either of the blocking antibody	–
